Assay outcomes as filed in PubChem BioAssay.
bCat KO growth: beta-catenin-lacking colon tumor cell growth suppression; HCT116 beta-catenin knockout viability, CellTiter-Glo, 60 h; hits give low values; viability, % at 10 µM; 140,000 tested, 1.5% active;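 active = viability at or under a set limit, the compound median less 4 SD, cut at about 6% in these data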
H69AR inhibit: growth inhibitors of human H69AR lung tumor cells. H69AR lung tumor viability, ATP luminescence, 72 h; hits give low values. AID 598. 85,000 tested, 6% active. viability, % at 10 µM;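 active = viability at or below 40%; inactive = viability above 40%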;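 also: multidrug resistant small cell line overexpressing MRP-1 efflux transporter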
Lung fibro prol: blocks proliferation of human lung fibroblasts; LL 47 human lung fibroblast viability, ATP luminescence; hits give low values; viability, % at 10 µM; AID 719; 85,000 tested, 1.1% active;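 active = viability at or below 50% in the single dose screen; inactive = viability above 50%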;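 also: compound exposure lasted 72 h before the ATP readout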
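Signal: luminescent ATP detection, CellTiter-Glo; assay system: LL 47 human lung fibroblasts; input: 1,150 cells/well; incubation: overnight cell rest, 72 h compound treatment at 37 °C; measure: % viability versus median cells-only luminescence; medium: IMEM growth medium with 15% fetal bovine serum; dosing: compound addition at 0.1% DMSO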
HUVEC inhibit: blocks proliferation of human endothelial cells; HUVEC proliferation, CellTiter-Glo luminescence, 72 h; hits give low values; 86,000 tested, 1.1% active; viability, % at 10 µM (by protocol);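 active = viability at or below 30%; inactive = viability above 30%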
PTEN del growth: PTEN-deleted cell growth suppression; viability, % at 10 µM; 140,000 tested, 1.2% active; AID 827; HCT116 PTEN-null viability, CellTiter-Glo, 60 h; hits give low values;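 active = viability at or below a set limit, 4 SD under the median of all tested compounds, cut at about 3.7% in these data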;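 also: PTEN knockout HCT116 line with beta catenin targeted HCT116 as companion control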
Numbers stand for hits; . = inactive; / = no result given. The full list was thinned out, with hits kept by preference.

SMILES	bCat KO growth	H69AR inhibit	Lung fibro prol	HUVEC inhibit	PTEN del growth
Cc1ccc(Cl)cc1NC(=O)c1cnn2c1NC(c1ccco1)CC2C(F)(F)F (stereo not drawn)	.	.	.	.	.
O=C(Nc1nnc(-c2cccs2)o1)c1cccc(Oc2ccccc2)c1	.	39	.	.	.
Cc1c(C#N)c2ccccc2n1CC(=O)NCCc1c[nH]c2ccccc12	.	37	.	.	.
N#C/C(=C\c1ccc(Sc2nc3ccccc3[nH]2)o1)c1ccccc1	.	32.6	.	.	.
C=CCOC(=O)C1=C(C)NC(SCC(=O)Nc2ccc(C)c(Cl)c2)=C(C#N)C1c1ccco1 (stereo not drawn)	4.2	7.0	16.9	.	.
COc1cccc2sc(Nc3nnc(-c4ccc(F)cc4)o3)nc12	.	35	.	2.9	.
COc1ccccc1-c1cc(-c2cc(Cl)ccc2O)n[nH]1	.	.	.	.	.
Cc1c(Cl)cccc1NC(=O)CCC(=O)NNC(=O)c1ccccc1	.	/	/	/	.
CCN(CC)S(=O)(=O)c1ccc(C)c(NC(=O)CSc2ncc(C(F)(F)F)cc2Cl)c1	.	/	/	/	.
Cc1cc(C)n(CC(O)Cn2c3ccc(Cl)cc3c3cc(Cl)ccc32)c(=O)n1 (stereo not drawn)	.	.	.	.	.
CCOC(=O)N1CCC(n2c(=S)[nH]c3cc(OCC)c(OCC)cc3c2=O)CC1	.	22	12	28	.
Cc1coc(NC(=O)CSc2nc(-c3ccncc3)cc(C(F)(F)F)c2C#N)n1	.	38	.	.	.
COc1cc(N=c2ssnc2Cl)cc(OC)c1	.	0.0	.	.	.
CCCc1cc(=O)[nH]c(-n2[nH]c3c(c2=O)CCCC3)n1	4.7	/	/	/	.
Cc1cc(C)c(NC(=O)c2ccc(CNS(=O)(=O)c3cc(C(F)(F)F)ccc3Cl)cc2)c(C)c1	.	/	/	/	.
N#CC(c1ccccc1)N(CCCCl)C(=O)c1ccc(Br)cc1 (stereo not drawn)	.	/	/	/	.
CN1CCN(Cc2ccc(OCc3ccccc3)cc2)CC1	.	.	/	.	.
COc1ccc(N=Cc2cc3c(cc2O)OC(N)=C(C#N)C3c2ccccc2)cc1 (stereo not drawn)	.	/	/	/	.
Fc1ccc(Oc2nc(-c3ccccc3)nnc2C(F)(F)F)cc1	.	/	/	/	.
CC(=O)Nc1ccc([C@H]2[C@H](C)CC[C@H]3C(=O)N4[C@@H](CC[C@@H](C)[C@@H]4c4ccc(NC(C)=O)cc4)C(=O)N32)cc1	.	/	/	/	.
COc1cc(CNC2CCCC2)cc(Cl)c1OCc1ccccc1F	1.1	/	/	/	1.1
CN1C(=O)C2(c3ccccc31)C1CCCC=C1C(C#N)=C(N)C2(C#N)C#N (stereo not drawn)	.	.	.	.	.
CCOc1ccc(-c2[nH]ncc2-c2ccc(OC)c(OC)c2)c(O)c1	.	14	.	.	.
COc1ccccc1C1CC(c2c(-c3ccccc3)c3cc(Cl)ccc3[nH]c2=O)=NN1S(C)(=O)=O (stereo not drawn)	2.0	8.3	.	25.9	1.9
CCSC1(SCC)N=C(N)C2(C#N)C(c3ccccc3)NC3=C(CCC3)C12C#N (stereo not drawn)	.	.	.	.	.
SMILES	bCat KO growth	H69AR inhibit	Lung fibro prol	HUVEC inhibit	PTEN del growth
C(=C\c1nc(N2CCCC2)c2ccccc2n1)/c1ccccc1	1.8	/	/	/	2.2
Cc1cc(C)n(-c2nc(NCC3CCCO3)c3c4c(sc3n2)COC(C)(C)C4)n1 (stereo not drawn)	.	10	.	.	.
Cc1cccc(N2CCN(S(=O)(=O)c3ccc(S(=O)(=O)N4CCCC4)cc3)CC2)c1C	.	16	.	.	.
Cn1cc(SCC(=O)O)c2ccccc21	.	.	.	.	.
CC(C)(C)Nc1nc(NN)nc(NC(C)(C)C)n1	.	/	/	/	.
COc1cc2c(C(=O)NCc3ccc4c(c3)OCO4)cn(CC(C)C)c(=O)c2cc1OC	.	.	42	.	.
CC(NC(=O)Nc1cccc([N+](=O)[O-])c1)(C(F)(F)F)C(F)(F)F	.	/	/	/	.
CCCSC(=O)N(CC)CC(=O)Nc1c(CC)cccc1CC	.	/	/	/	.
O=C(CSc1nnc(-c2ccccc2)c(-c2ccccc2)n1)NCc1ccco1	.	20	.	.	.
Cc1c(Cl)cccc1NC(=S)N1CCN(Cc2ccc3c(c2)OCO3)CC1	.	/	/	/	.
COc1cccc(/C=C(/C#N)c2ccc(F)cc2)c1OCc1cccc(C(=O)O)c1	.	/	/	/	.
CNC(=O)c1ccc(-c2sc3nc(N4CCOCC4)c4c(c3c2N)CCCC4)o1	.	21	.	.	.
COc1cc(OC)cc(C(=O)Nc2cc(NC(=O)c3ccco3)ccc2OC)c1	.	37	.	.	.
c1ccc2c(Nc3nc(N4CCOCC4)c4ccccc4n3)cccc2c1	.	/	/	/	.
CS(=O)c1nc(-c2ccc(Br)cc2)cc(-c2ccccc2)c1C#N (stereo not drawn)	1.8	1.5	6.6	9.9	1.8
O=C(COC(=O)c1ccc([N+](=O)[O-])s1)Nc1ncc(C(F)(F)F)cc1Cl	.	/	/	/	.
Cc1cnc(C(=O)Nc2cccc3cccnc23)cn1	.	3.6	43.2	5.1	.
Cc1ccc(-c2cc(C(=O)N3CCN(c4ncccn4)CC3)c3ccccc3n2)cc1	.	11	/	.	.
COc1ccc(/C=N/Nc2snc(SC)c2C#N)cc1OC	.	.	.	.	.
CCOC(=O)C1(Nc2nccs2)Sc2ccccc2NC1=O (stereo not drawn)	.	15.8	.	.	.
Cc1cc2c(N3CCCCC3C)ncnc2s1 (stereo not drawn)	.	37	.	.	.
Fc1ccc(CN2CCN3CCCC3C2C2CCCCC2)cc1F (stereo not drawn)	.	/	/	/	.
COCC(C)NC(=O)CCS(=O)(=O)c1nc(-c2ccc(OC)cc2)cc(C(F)(F)F)n1 (stereo not drawn)	.	/	/	/	.
Cc1c(NS(=O)(=O)c2ccc(N(C)C3CCCCC3)c([N+](=O)[O-])c2)c(=O)n(-c2ccccc2)n1C	.	/	/	/	.
COc1ccc(OC)c(C(=O)COC(=O)c2ccc(C)o2)c1	.	.	.	.	.
